Reference: ChEMBL document CHEMBL1806372, “Cytotoxic ring A-modified steroid analogues derived from Grundmann's ketone” (Eur J Med Chem, 2011)
The source made the active and inactive calls. The calls are words filed in the database; no cut-off is given here.

Tests used:
Format in all cases: functional
EKVX = experiment: Growth inhibition of human EKVX cells assessed as cell growth at 10^-5 M after 48 hrs by sulforhodamine B assay; settings: read-out: Activity
How it was run: (§1)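 NCI 60-cell panel single high-dose screen: compound applied at 10^-5 M for 48 h, endpoint by sulforhodamine B protein-binding dye. Values reported as growth percent of treated cells relative to untreated control cells.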

HOP-62 = experiment: Growth inhibition of human HOP62 cells assessed as cell growth at 10^-5 M after 48 hrs by sulforhodamine B assay; settings: HOP-62, 48 h, read-out: Activity; how it was run: as §1
HOP-92 = experiment: Growth inhibition of human HOP92 cells assessed as cell growth at 10^-5 M after 48 hrs by sulforhodamine B assay; settings: HOP-92, 48 h, read-out: Activity; how it was run: as §1
NCI-H226 = experiment: Growth inhibition of human NCI-H226 cells assessed as cell growth at 10^-5 M after 48 hrs by sulforhodamine B assay; settings: NCI-H226, 48 h, read-out: Activity
How it was run: (§2)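 NCI-60 single high-dose screen run under the NCI protocol. Cells were incubated with compound at 10^-5 M for 48 h. The end point was determined by sulforhodamine B protein staining. Results are reported as percent growth of treated cells relative to untreated control cells.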

NCI-H23 = experiment: Growth inhibition of human NCI-H23 cells assessed as cell growth at 10^-5 M after 48 hrs by sulforhodamine B assay; settings: NCI-H23, 48 h, read-out: Activity; how it was run: as §2
NCI-H322M = experiment: Growth inhibition of human NCI-H322M cells assessed as cell growth at 10^-5 M after 48 hrs by sulforhodamine B assay; settings: read-out: Activity; how it was run: as §2
NCI-H522 = experiment: Growth inhibition of human NCI-H522 cells assessed as cell growth at 10^-5 M after 48 hrs by sulforhodamine B assay; settings: NCI-H522, 48 h, read-out: Activity; how it was run: as §2
COLO 205 = experiment: Growth inhibition of human COLO205 cells assessed as cell growth at 10^-5 M after 48 hrs by sulforhodamine B assay; settings: COLO 205, 48 h, read-out: Activity; how it was run: as §1
HT-29 = experiment: Growth inhibition of human HT-29 cells assessed as cell growth at 10^-5 M after 48 hrs by sulforhodamine B assay; settings: HT-29, 48 h, read-out: Activity; how it was run: as §1
SW-620 = experiment: Growth inhibition of human SW620 cells assessed as cell growth at 10^-5 M after 48 hrs by sulforhodamine B assay; settings: SW-620, 48 h, read-out: Activity
How it was run: (§3)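 NCI 60-cell panel single-dose screen under the NCI protocol. Cells are exposed to compound at one concentration (10^-5 M) for 48 h. The end point is protein staining with sulforhodamine B. Each line is reported as percent growth of treated cells relative to untreated control cells.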

SF-268 = experiment: Growth inhibition of human SF268 cells assessed as cell growth at 10^-5 M after 48 hrs by sulforhodamine B assay; settings: SF-268, 48 h, read-out: Activity; how it was run: as §2
SF-295 = experiment: Growth inhibition of human SF295 cells assessed as cell growth at 10^-5 M after 48 hrs by sulforhodamine B assay; settings: SF-295, 48 h, read-out: Activity; how it was run: as §2
U-251 = experiment: Growth inhibition of human U251 cells assessed as cell growth at 10^-5 M after 48 hrs by sulforhodamine B assay; settings: U-251, 48 h, read-out: Activity; how it was run: as §3
MDA-MB-435 = experiment: Growth inhibition of human MDA-MB-435 cells assessed as cell growth at 10^-5 M after 48 hrs by sulforhodamine B assay; settings: MDA-MB-435, 48 h, read-out: Activity; how it was run: as §2
SK-MEL-2 = experiment: Growth inhibition of human SK-MEL-2 cells assessed as cell growth at 10^-5 M after 48 hrs by sulforhodamine B assay; settings: SK-MEL-2, 48 h, read-out: Activity; how it was run: as §2
SK-MEL-5 = experiment: Growth inhibition of human SK-MEL-5 cells assessed as cell growth at 10^-5 M after 48 hrs by sulforhodamine B assay; settings: SK-MEL-5, 48 h, read-out: Activity; how it was run: as §3
UACC-62 = experiment: Growth inhibition of human UACC62 cells assessed as cell growth at 10^-5 M after 48 hrs by sulforhodamine B assay; settings: UACC-62, 48 h, read-out: Activity; how it was run: as §3
OVCAR-3 = experiment: Growth inhibition of human OVCAR3 cells assessed as cell growth at 10^-5 M after 48 hrs by sulforhodamine B assay; settings: OVCAR-3, 48 h, read-out: Activity; how it was run: as §2
OVCAR-8 = experiment: Growth inhibition of human OVCAR8 cells assessed as cell growth at 10^-5 M after 48 hrs by sulforhodamine B assay; settings: OVCAR-8, 48 h, read-out: Activity; how it was run: as §2
NCI/ADR-RES = experiment: Growth inhibition of human NCI/ADR-RES cells assessed as cell growth at 10^-5 M after 48 hrs by sulforhodamine B assay; settings: read-out: Activity; how it was run: as §2
SK-OV-3 = experiment: Growth inhibition of human SKOV3 cells assessed as cell growth at 10^-5 M after 48 hrs by sulforhodamine B assay; settings: SK-OV-3, 48 h, read-out: Activity; how it was run: as §3
786-0 = experiment: Growth inhibition of human 786-0 cells assessed as cell growth at 10^-5 M after 48 hrs by sulforhodamine B assay; settings: 786-0, 48 h, read-out: Activity; how it was run: as §1
ACHN = experiment: Growth inhibition of human ACHN cells assessed as cell growth at 10^-5 M after 48 hrs by sulforhodamine B assay; settings: read-out: Activity; how it was run: as §1
RXF 393 = experiment: Growth inhibition of human RXF393 cells assessed as cell growth at 10^-5 M after 48 hrs by sulforhodamine B assay; settings: RXF 393, 48 h, read-out: Activity; how it was run: as §2
SN12C = experiment: Growth inhibition of human SN12C cells assessed as cell growth at 10^-5 M after 48 hrs by sulforhodamine B assay; settings: read-out: Activity; how it was run: as §3
UO-31 = experiment: Growth inhibition of human UO31 cells assessed as cell growth at 10^-5 M after 48 hrs by sulforhodamine B assay; settings: UO-31, 48 h, read-out: Activity; how it was run: as §3
MDA-MB-231 = experiment: Growth inhibition of human MDA-MB-231 cells assessed as cell growth at 10^-5 M after 48 hrs by sulforhodamine B assay; settings: MDA-MB-231, 48 h, read-out: Activity; how it was run: as §2
[1] = Growth inhibition of human Hs 578T cells assessed as cell growth at 10^-5 M after 48 hrs by sulforhodamine B assay; settings: read-out: Activity; how it was run: as §1
MDA-MB-468 = experiment: Growth inhibition of human MDA-MB-468 cells assessed as cell growth at 10^-5 M after 48 hrs by sulforhodamine B assay; settings: MDA-MB-468, 48 h, read-out: Activity; how it was run: as §2
Nakaseomyces glabratus = experiment: Antifungal activity against Candida glabrata assessed as zone of inhibition at 5 uL and 28 degC after 36 hrs by disk diffusion method
How it was run: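 Agar disc diffusion with the test compound applied as a 1% (w/v) DMSO solution. Yeasts were grown on AC agar and Aspergillus niger on potato dextrose broth agar, each strain spread evenly. Plates were covered and kept 36 h at 28 °C, and the inhibition zone diameter was read in mm. Clotrimazole served as reference.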

CCRF-CEM = experiment: Growth inhibition of human CCRF-CEM cells assessed as cell growth at 10^-5 M after 48 hrs by sulforhodamine B assay; settings: read-out: Activity; how it was run: as §1

## CC(C)CCC[C@@H](C)[C@H]1CC[C@H]2C3=CCn4c(=O)ccc(=O)n4[C@@H]3CC[C@]12C
EKVX
  growth at 10 µM: -82.2%
HOP-62
  growth at 10 µM: -93.3%
HOP-92
  growth at 10 µM: -94%
NCI-H226
  growth at 10 µM: -91.8%
NCI-H23
  growth at 10 µM: -55.4%
NCI-H322M
  growth at 10 µM: -55.3%
NCI-H522
  growth at 10 µM: -66.1%
COLO 205
  growth at 10 µM: -93.1%
HT-29
  growth at 10 µM: -97.5%
SW-620
  growth at 10 µM: -91.6%
SF-268
  growth at 10 µM: -92.3%
SF-295
  growth at 10 µM: -99.5%
U-251
  growth at 10 µM: -96.9%
MDA-MB-435
  growth at 10 µM: -57.4%
SK-MEL-2
  growth at 10 µM: -93%
SK-MEL-5
  growth at 10 µM: -79.3%
UACC-62
  growth at 10 µM: -82.4%
OVCAR-3
  growth at 10 µM: -96.5%
OVCAR-8
  growth at 10 µM: -39.7%
NCI/ADR-RES
  growth at 10 µM: -28.8%
SK-OV-3
  growth at 10 µM: -100%
786-0
  growth at 10 µM: -100%
ACHN
  growth at 10 µM: -95.1%
RXF 393
  growth at 10 µM: -76%
SN12C
  growth at 10 µM: -97.7%
UO-31
  growth at 10 µM: -88.5%
MDA-MB-231
  growth at 10 µM: -89.2%
[1]
  growth at 10 µM: -12.2%
MDA-MB-468
  growth at 10 µM: -49%
Nakaseomyces glabratus
  diameter of the inhibition zone (DIZ): 8 mm
CCRF-CEM
  growth at 10 µM: -2.44%

## CC(C)CCC[C@@H](C)[C@H]1CC[C@H]2[C@@H]3CCN4C(=O)CCC(=O)N4[C@@H]3CC[C@]12C
EKVX
  growth at 10 µM: 83.3%
HOP-62
  growth at 10 µM: 87.7%
HOP-92
  growth at 10 µM: 77.5%
NCI-H226
  growth at 10 µM: 90.3%
NCI-H23
  growth at 10 µM: 87%
NCI-H322M
  growth at 10 µM: 117%
NCI-H522
  growth at 10 µM: 80.2%
COLO 205
  growth at 10 µM: 90.3%
HT-29
  growth at 10 µM: 87.9%
SW-620
  growth at 10 µM: 93.2%
SF-268
  growth at 10 µM: 74.5%
SF-295
  growth at 10 µM: 88.6%
U-251
  growth at 10 µM: 106%
MDA-MB-435
  growth at 10 µM: 97.7%
SK-MEL-2
  growth at 10 µM: 114%
SK-MEL-5
  growth at 10 µM: 96.4%
UACC-62
  growth at 10 µM: 88.1%
OVCAR-3
  growth at 10 µM: 104%
OVCAR-8
  growth at 10 µM: 93.5%
NCI/ADR-RES
  growth at 10 µM: 94.6%
SK-OV-3
  growth at 10 µM: 99.3%
786-0
  growth at 10 µM: 83.8%
ACHN
  growth at 10 µM: 90%
RXF 393
  growth at 10 µM: 102%
SN12C
  growth at 10 µM: 88%
UO-31
  growth at 10 µM: 76.3%
MDA-MB-231
  growth at 10 µM: 98.2%
[1]
  growth at 10 µM: 97%
MDA-MB-468
  growth at 10 µM: 122%
Nakaseomyces glabratus
  diameter of the inhibition zone (DIZ): inactive
CCRF-CEM
  growth at 10 µM: 87.4%

## CC(C)CCC[C@@H](C)[C@H]1CC[C@H]2C3=CC[C@@H]4C(=O)C=CC(=O)[C@@H]4[C@@H]3CC[C@]12C
EKVX
  growth at 10 µM: -10%
HOP-62
  growth at 10 µM: 12.1%
HOP-92
  growth at 10 µM: -28.9%
NCI-H226
  growth at 10 µM: 42%
NCI-H23
  growth at 10 µM: 8.4%
NCI-H322M
  growth at 10 µM: 42.6%
NCI-H522
  growth at 10 µM: -46.1%
COLO 205
  growth at 10 µM: 12.4%
HT-29
  growth at 10 µM: 7.56%
SW-620
  growth at 10 µM: 20.4%
SF-268
  growth at 10 µM: -61.2%
SF-295
  growth at 10 µM: -25.6%
U-251
  growth at 10 µM: 11.5%
MDA-MB-435
  growth at 10 µM: -16.4%
SK-MEL-2
  growth at 10 µM: 41.9%
SK-MEL-5
  growth at 10 µM: -3.37%
UACC-62
  growth at 10 µM: -63.2%
OVCAR-3
  growth at 10 µM: 2.72%
OVCAR-8
  growth at 10 µM: 0.17%
NCI/ADR-RES
  growth at 10 µM: 7.87%
SK-OV-3
  growth at 10 µM: 10.5%
786-0
  growth at 10 µM: -5.66%
ACHN
  growth at 10 µM: 4.54%
RXF 393
  growth at 10 µM: -66.6%
SN12C
  growth at 10 µM: 20.1%
UO-31
  growth at 10 µM: -67.9%
MDA-MB-231
  growth at 10 µM: 28.6%
[1]
  growth at 10 µM: 8.12%
MDA-MB-468
  growth at 10 µM: 2.69%
Nakaseomyces glabratus
  diameter of the inhibition zone (DIZ): inactive
CCRF-CEM
  growth at 10 µM: 17%
